# Assay results as given in ChEMBL document CHEMBL4622973, “Discovery of Potent Small-Molecule SIRT6 Activators: Structure-Activity Relationship and Anti-Pancreatic Ductal Adenocarcinoma Activity” (J Med Chem, 2020).
# Activity calls are given as the source filed them. No cut-off for these calls is given here.
# How the values were obtained:
# [1] = biological target: T1, NAD-dependent protein deacylase sirtuin-6 (Homo sapiens, UniProt Q8N6T7); assay: In-vivo activation of SIRT6 in BALB/c nude mouse xenografted with human PANC1 cells assessed as reduction in H3K9Ac expression at 150 mg/kg/day, po for 30 days by IHC analysis; type: functional, organism-based; conditions: PANC-1
# T1 sequence (Q8N6T7 whole entry): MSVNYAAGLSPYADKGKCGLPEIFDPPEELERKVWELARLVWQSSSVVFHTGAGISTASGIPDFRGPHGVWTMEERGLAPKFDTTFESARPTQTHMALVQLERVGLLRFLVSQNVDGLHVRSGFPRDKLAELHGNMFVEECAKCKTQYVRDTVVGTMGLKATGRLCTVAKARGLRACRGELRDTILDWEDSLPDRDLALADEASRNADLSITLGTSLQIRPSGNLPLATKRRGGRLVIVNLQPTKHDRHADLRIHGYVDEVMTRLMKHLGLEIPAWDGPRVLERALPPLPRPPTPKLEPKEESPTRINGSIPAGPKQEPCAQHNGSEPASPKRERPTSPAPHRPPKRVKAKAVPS
# Method in brief: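 Female BALB/c nude mice (6–8 weeks) bearing subcutaneous PANC-1 xenografts (5×10⁶–1×10⁷ cells, right flank), randomised at 130–150 mm³ tumours; oral dosing daily for 30 days versus vehicle (n=6). Tumour tissue stained by immunohistochemistry.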
# [2] = biological target: NAD-dependent protein deacetylase sirtuin-2 (Homo sapiens, UniProt Q8IXJ6); assay: Inhibition of SIRT2 (unknown origin) by FDL assay
# Sequence of NAD-dependent protein deacetylase sirtuin-2 (Q8IXJ6 whole entry): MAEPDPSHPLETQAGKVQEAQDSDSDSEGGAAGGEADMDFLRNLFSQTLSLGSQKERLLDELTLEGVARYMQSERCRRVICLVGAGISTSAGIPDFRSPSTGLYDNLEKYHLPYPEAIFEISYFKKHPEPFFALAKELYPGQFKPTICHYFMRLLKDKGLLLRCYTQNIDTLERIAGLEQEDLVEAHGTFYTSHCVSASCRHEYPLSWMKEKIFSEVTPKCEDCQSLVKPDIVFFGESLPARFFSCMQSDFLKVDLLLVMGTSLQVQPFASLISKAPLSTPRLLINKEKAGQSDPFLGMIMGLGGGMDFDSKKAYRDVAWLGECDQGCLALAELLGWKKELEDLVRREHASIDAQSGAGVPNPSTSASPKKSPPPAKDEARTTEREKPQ
# Method in brief: (§1)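 Selectivity testing by FDL assay at concentrations up to 200 µM. SIRT1-2 assays run by an outside contract provider. Values reported as IC50.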
# [3] = AUC (0 to t) in Sprague-Dawley rat at 2 mg/kg, iv after 0.25 to 24 hrs by LC-MS/MS analysis; type: ADME, organism-based; conditions: in vivo
# Method in brief: (§2)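 Male Sprague-Dawley rats, 6-8 weeks old. Dosing solution of 10 (PO) or 2 (IV) mg/mL in 5% DMSO, 10% Solutol and 85% saline, pH 7. Blood taken by cardiac puncture at 0.083–24 h (PO) or 0.25–24 h (IV). Plasma levels measured by LC-MS/MS. Values are mean ± SD, n = 3.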
# [4] = biological target: NAD-dependent protein deacetylase sirtuin-1 (Homo sapiens, UniProt Q96EB6); assay: Inhibition of SIRT1 (unknown origin) by FDL assay; method in brief: as §1
# Sequence of NAD-dependent protein deacetylase sirtuin-1 (Q96EB6 whole entry): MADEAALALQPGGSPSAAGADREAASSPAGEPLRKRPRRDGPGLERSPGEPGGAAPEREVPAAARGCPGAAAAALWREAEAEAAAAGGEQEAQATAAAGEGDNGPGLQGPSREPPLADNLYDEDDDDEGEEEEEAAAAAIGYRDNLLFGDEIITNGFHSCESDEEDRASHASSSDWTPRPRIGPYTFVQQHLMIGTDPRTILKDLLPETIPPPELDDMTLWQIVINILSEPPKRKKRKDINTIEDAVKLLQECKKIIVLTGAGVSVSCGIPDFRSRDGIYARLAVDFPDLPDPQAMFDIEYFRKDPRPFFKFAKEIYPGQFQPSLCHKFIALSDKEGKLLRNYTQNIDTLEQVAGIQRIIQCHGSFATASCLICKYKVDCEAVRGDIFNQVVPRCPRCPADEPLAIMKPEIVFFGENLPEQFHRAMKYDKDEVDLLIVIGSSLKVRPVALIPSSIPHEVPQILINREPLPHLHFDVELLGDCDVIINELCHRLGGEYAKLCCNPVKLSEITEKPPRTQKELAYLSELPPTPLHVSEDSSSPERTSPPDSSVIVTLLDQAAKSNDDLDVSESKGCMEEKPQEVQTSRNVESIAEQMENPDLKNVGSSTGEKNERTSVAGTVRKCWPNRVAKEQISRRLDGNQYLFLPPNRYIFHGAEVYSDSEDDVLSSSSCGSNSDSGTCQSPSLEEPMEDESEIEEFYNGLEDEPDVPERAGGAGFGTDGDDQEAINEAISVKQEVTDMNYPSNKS
# BXPC-3 = assay: Antiproliferative activity against human BxPC3 cells assessed as reduction in cell viability incubated for 72 hrs by MTT assay; type: functional, cell-based
# Method in brief: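 PDAC cells grown in DMEM or RPMI1640 with 10% FBS and penicillin/streptomycin at 37 °C, 5% CO2. Plated in triplicate, then treated with a concentration series for 72 h. Viability read by MTT. IC50 calculated from dose-response curves.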
# [5] = AUC (0 to infinity) in Sprague-Dawley rat at 2 mg/kg, iv after 0.25 to 24 hrs by LC-MS/MS analysis; type: ADME, organism-based; design: dose 2 mg/kg, route intravenous, time infinity; conditions: in vivo; method in brief: as §2
# PANC-1 [6] = assay: Inhibition of cell migration of human PANC1 cells at 10 umol/L incubated for 24 hrs by inverted microscopy relative to control; type: functional; conditions: PANC-1, 24 h
# Method in brief: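 PDAC cells are grown to a confluent monolayer at 37 °C in 5% CO2. The monolayer is scratched with a 200 μL pipette tip to make a gap of constant width, then washed with PBS. Cells are exposed to a range of compound concentrations. They are imaged by inverted microscope after 24 h. Migrated cells are counted by hand, and inhibition is expressed relative to untreated wells (100%).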
# [7] = biological target: T1, NAD-dependent protein deacylase sirtuin-6; assay: […] in human PANC1 cells assessed as reduction in H3K18ac levels incubated for 72 hrs by Western blot analysis; type: cell-based; conditions: PANC-1
# Method in brief: (§3)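 Cells incubated 72 h with various compound concentrations; whole-cell RIPA lysates with protease inhibitors, BCA-normalised, separated on 12% SDS-PAGE, transferred to PVDF, blocked in 5% milk or BSA. Probed 10 h at 4 °C with antibodies to SIRT6, acetyl-H3K9/K18/K56, total H3, Lin28b, Myc, IGF2BP3, β-actin; HRP secondary, chemiluminescent detection.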
# [8] = biological target: T1, NAD-dependent protein deacylase sirtuin-6; assay: […] in human PANC1 cells assessed as reduction in H3K56ac levels incubated for 72 hrs by Western blot analysis; type: cell-based; conditions: PANC-1; method in brief: as §3
# [9] = Clearance in Sprague-Dawley rat at 2 mg/kg, iv after 0.25 to 24 hrs by LC-MS/MS analysis; type: ADME, organism-based; conditions: in vivo; method in brief: as §2
# [10] = biological target: Polyamine deacetylase HDAC10 (Homo sapiens, UniProt Q969S8); assay: Inhibition of HDAC10 (unknown origin) by FDL assay; method in brief: as §1
# Sequence of Polyamine deacetylase HDAC10 (Q969S8 whole entry): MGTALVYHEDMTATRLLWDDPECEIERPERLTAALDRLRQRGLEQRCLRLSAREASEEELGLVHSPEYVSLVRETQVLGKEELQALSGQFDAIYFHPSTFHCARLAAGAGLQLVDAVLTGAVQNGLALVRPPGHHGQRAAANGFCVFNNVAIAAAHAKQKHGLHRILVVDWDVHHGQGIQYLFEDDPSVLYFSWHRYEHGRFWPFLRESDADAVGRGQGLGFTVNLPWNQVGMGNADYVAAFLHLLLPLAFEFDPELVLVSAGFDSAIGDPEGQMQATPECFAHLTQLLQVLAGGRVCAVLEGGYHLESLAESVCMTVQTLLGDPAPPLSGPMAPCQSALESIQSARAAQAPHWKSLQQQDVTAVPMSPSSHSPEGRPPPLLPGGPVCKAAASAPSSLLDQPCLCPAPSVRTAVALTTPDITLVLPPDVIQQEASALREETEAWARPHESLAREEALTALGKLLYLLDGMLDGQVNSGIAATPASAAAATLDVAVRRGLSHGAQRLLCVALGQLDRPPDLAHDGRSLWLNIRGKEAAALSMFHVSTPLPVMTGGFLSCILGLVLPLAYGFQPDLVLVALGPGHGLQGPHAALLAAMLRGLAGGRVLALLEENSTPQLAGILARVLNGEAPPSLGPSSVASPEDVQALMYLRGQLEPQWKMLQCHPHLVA
# [11] = biological target: T1, NAD-dependent protein deacylase sirtuin-6; assay: […] in human BxPC3 cells assessed as reduction in H3K56ac levels incubated for 72 hrs by Western blot analysis; type: cell-based; conditions: BXPC-3; method in brief: as §3
# [12] = biological target: T1, NAD-dependent protein deacylase sirtuin-6; assay: Activation of N-terminal his-tagged human SIRT6 expressed in Escherichia coli M15 [pREP4] assessed as increase in peptide demyristoylation incubated for 120 mins using Ac-EALPKK(Myr)-AMC substrate by HPLC analysis
# Method in brief: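 SIRT6 (10 μM) incubated with 100 μM Ac-EALPKK(Myr)-AMC, 3 mM NAD⁺ in assay buffer, with DMSO or 25 μM compound, 37 °C for 2 h. Quenched with 100 mM HCl/160 mM acetic acid at 37 °C for 30 min, centrifuged, supernatant analysed by reverse-phase C18 HPLC, water/acetonitrile with 0.1% TFA.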
# [13] = biological target: T1, NAD-dependent protein deacylase sirtuin-6; assay: Binding affinity to SIRT6 in human BxPC3 cells assessed as protection of SIRT6 protein from temperature-dependent degradation at 25 uM incubated for 72 hrs by CETSA; type: cell-based; conditions: BXPC-3
# Method in brief: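 Cells treated with compound (25 μM) or DMSO for 72 h, washed, resuspended in PBS with protease inhibitor cocktail, split into aliquots heated 3 min at a temperature gradient. Lysed by three freeze–thaw cycles, centrifuged at 4 °C for 15 min; soluble SIRT6 in supernatant detected by western blot. Triplicate.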
# [14] = Half life in Sprague-Dawley rat at 10 mg/kg, po after 0.083 to 24 hrs by LC-MS/MS analysis; type: ADME, organism-based; conditions: in vivo; method in brief: as §2
# PANC-1 [15] = assay: Inhibition of colony formation in human PANC1 cells incubated for 9 to 18 days by crystal violet staining based assay; type: functional, cell-based
# Method in brief: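 Cells are seeded per well at the line-specific density: BXPC-3 750, PANC-1 500, AsPC-1 2200, MIAPaCa-2 500. Compound at several concentrations is added after 24 h. Incubation runs 9–18 days (BXPC-3 18 days, PANC-1 14 days). Cells are then fixed with 4% paraformaldehyde and stained with crystal violet, and colonies of more than 50 cells are counted.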
# Bel-7402 = assay: Antiproliferative activity against human Bel7402 cells assessed as reduction in cell viability incubated for 72 hrs by MTT assay; type: functional, cell-based
# [16] = biological target: T1, NAD-dependent protein deacylase sirtuin-6; assay: Activation of N-terminal his-tagged human SIRT6 expressed in Escherichia coli M15 [pREP4] assessed as increase in peptide demyristoylation at 20 uM incubated for 120 mins using Ac-EALPKK(Myr)-AMC substrate by FDL assay relative to control
# Method in brief: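 Demyristoylation: 1 µM recombinant SIRT6 preincubated with compound for 20 min at 37 °C in 50 mM Tris-HCl pH 8.0, BSA 1 mg/mL, 1 mM DTT, with 10 µM Ac-EALPKK(Myr)-AMC. Started with 1 mM NAD and run 120 min at 37 °C. Developed 120 min at 37 °C with 5 mg/mL trypsin/8 mM nicotinamide. Fluorescence read. Mean ± s.d., triplicate wells, three independent experiments.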
# Histone deacetylase 4 = Histone deacetylase 4 (Homo sapiens, UniProt P56524); assay: Inhibition of HDAC4 (unknown origin) by FDL assay; method in brief: as §1
# Sequence of Histone deacetylase 4 (P56524 whole entry): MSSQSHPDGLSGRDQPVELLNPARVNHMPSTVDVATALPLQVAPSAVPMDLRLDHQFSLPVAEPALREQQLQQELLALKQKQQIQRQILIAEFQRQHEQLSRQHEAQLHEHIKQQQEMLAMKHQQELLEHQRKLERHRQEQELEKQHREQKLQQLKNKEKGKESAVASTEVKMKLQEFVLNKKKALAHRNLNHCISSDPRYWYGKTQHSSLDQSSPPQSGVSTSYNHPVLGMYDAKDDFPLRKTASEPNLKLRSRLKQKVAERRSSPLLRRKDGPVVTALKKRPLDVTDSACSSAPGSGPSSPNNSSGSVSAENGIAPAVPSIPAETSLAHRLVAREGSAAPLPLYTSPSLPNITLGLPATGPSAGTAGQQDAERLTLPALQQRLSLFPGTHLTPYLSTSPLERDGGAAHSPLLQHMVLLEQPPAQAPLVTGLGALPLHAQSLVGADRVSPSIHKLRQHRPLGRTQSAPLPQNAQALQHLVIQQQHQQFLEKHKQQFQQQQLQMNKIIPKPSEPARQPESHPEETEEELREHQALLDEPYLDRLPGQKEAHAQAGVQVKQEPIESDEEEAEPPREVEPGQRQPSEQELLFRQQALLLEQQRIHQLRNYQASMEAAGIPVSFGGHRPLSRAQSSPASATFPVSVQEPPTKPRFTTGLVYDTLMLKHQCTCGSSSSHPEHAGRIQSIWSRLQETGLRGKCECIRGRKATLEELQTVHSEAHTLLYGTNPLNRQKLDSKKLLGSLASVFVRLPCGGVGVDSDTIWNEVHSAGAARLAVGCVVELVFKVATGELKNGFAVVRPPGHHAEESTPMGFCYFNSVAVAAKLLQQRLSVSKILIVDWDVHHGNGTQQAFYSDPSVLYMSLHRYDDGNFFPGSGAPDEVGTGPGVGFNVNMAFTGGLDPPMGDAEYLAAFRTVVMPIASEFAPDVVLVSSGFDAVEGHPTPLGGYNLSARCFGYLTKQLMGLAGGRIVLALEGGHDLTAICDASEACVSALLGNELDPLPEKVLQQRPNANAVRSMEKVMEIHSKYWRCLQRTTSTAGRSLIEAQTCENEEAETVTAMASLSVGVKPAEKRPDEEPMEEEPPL
# Homo sapiens = species: Homo sapiens; assay: Antiproliferative activity against human OCUT-2C cells assessed as reduction in cell viability incubated for 72 hrs by MTT assay; type: functional, cell-based
# SK-OV-3 = assay: Antiproliferative activity against human SKOV3 cells assessed as reduction in cell viability incubated for 72 hrs by MTT assay; type: functional, cell-based
compound,measurement,setting,value
O=C(NC(c1ccccc1)c1ccccc1)c1cc(-c2cc3ccccc3o2)nc2ccccc12,Activity,[1],Active
same,IC50,[2],> 200 µM
same,AUCt,[3],3326.13 ng·mL·h
same,IC50,[4],171 µM
same,Activity,BXPC-3,Dose-dependent effect
same,IC50,"BXPC-3; BXPC-3, 72 h",8.27 µM
same,AUC,[5],3381.49 ng·mL·h
same,inhibition at 10 µM,PANC-1 [6],87.8%
same,inhibition,[7],Dose-dependent effect
same,inhibition,[8],Dose-dependent effect
same,CL,[9],10 mL/min/kg
same,IC50,[10],> 200 µM
same,inhibition,[11],Dose-dependent effect
same,Activity,[12],Active
same,Activity,[13],Active
same,half-life,[14],7.52 h
same,inhibition,PANC-1 [15],Dose-dependent effect
same,Activity,Bel-7402,Active
same,Activity,[16],1230%
same,IC50,Histone deacetylase 4,> 200 µM
same,Activity,Homo sapiens,Active
same,Activity,SK-OV-3,Active
